B2AR ag = agonists of human beta-2 adrenergic receptor inducing internalization | 340,000 compounds, 0.43% hits | response, % (test concentration not listed) | P07550 | Am2.2-beta2AR cells, FAP receptor internalization, flow cytometry | AID 504454;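 active means response above a set limit, near 3 SD of response in nonfluorescent compounds, cut at about 42% in these data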
XBP1 UPR activ = activators of adaptive arm of unfolded protein response (XBP1); activation, % at 20 µM; 330,000 compounds, 0.33% hits; CHO-XBP1 luciferase reporter, IRE1-XBP1 UPR activation, luminescence; percent of tunicamycin response, DMSO as zero;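 active means versus positive control, 20 µM dose yields 30% or more activation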
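Material: CHO-XBP1 cells stably carrying IRE1-XBP1-driven luciferase reporter / Amount: 1000 cells per well / Compound: 20 µM, 1% DMSO / Times: 6 h treatment, 37 °C / Detection: luciferase luminescence / Measure: % activation of reporter signal versus tunicamycin and DMSO controls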
Mdm2 MdmX PPI = inhibitors of human Mdm2/MdmX interaction | SaOS-2 split-luciferase Mdm2/MdmX complementation, luminescence | O15151+Q00987 | 330,000 compounds, 3% hits | inhibition, % at 8 µM | AID 485346;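 active means inhibition of at least 50% at 8 µM in the primary screen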
UPR CHOP act = activators of apoptotic arm of unfolded protein response (CHOP); CHO-CHOP luciferase reporter, UPR activation, luminescence; percent of tunicamycin response over DMSO baseline; activation, % at 10 µM; 330,000 compounds, 0.34% hits;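 active means at 10 µM dose, activation of 40% or more, normalized to positive control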
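Evaluation: % reporter activation, DMSO baseline versus tunicamycin full activation; System: CHO-CHOP luciferase reporter cell line; Input: 500 cells/well; Incubation: 6 h compound treatment, 37 °C; Measured by: Steady-Glo luciferase luminescence; Dosing: one dose, 10 µM in 0.5% DMSO; Buffer or medium: F12 medium, 10% FBS; Benchmarks: positive tunicamycin 10 µg/mL, negative DMSO alone.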
Mdm2 ligase inh = blocks human Mdm2 ubiquitin ligase activity; Q00987; cell-based MDM2 ubiquitination luciferase reporter, 2 h; 0 = plate control, 100 = twice control, blank-subtracted; signal enhancement, % at 5 µM; 210,000 compounds, 0.11% hits;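 active means signal enhancement of 30% or more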;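 further: luminescence tracks abundance of the self-degrading MDM2-luciferase fusion protein; higher signal means inhibition of MDM2 E3 ligase activity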
Target sequence (Q00987 whole entry, looked up, the tested form may be a part): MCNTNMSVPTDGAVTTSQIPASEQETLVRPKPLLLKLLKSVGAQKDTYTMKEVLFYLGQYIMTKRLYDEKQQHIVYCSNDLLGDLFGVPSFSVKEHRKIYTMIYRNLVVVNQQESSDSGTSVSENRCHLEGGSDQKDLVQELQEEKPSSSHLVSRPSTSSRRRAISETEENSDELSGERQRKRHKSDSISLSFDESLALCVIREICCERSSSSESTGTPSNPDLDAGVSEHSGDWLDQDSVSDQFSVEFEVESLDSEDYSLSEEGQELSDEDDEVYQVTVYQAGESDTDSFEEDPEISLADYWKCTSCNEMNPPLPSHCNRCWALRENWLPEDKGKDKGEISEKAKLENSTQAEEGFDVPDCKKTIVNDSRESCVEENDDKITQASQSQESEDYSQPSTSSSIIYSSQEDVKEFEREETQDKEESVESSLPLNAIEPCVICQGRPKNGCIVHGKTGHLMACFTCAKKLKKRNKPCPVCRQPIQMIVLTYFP
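Assay system: mammalian cells stably expressing self-ubiquitinating, self-degrading MDM2 E3–luciferase fusion. Quantity: 2000 cells in each well. Medium: DMEM culture medium. Compound dosing: single-point 5 µM. Timing: cell settling 4 h, compound treatment 2 h, both 37 °C. Technique: luciferase luminescence. Read-out basis: percent signal gain over controls, blank-subtracted. Benchmarks: plate controls and plate blanks.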
Dynein cargo inh = dynein cargo transport inhibition; 3617.4 mouse cells, GR-EGFP nuclear translocation imaging; test concentration mostly 20 µM; stimulated with dexamethasone, 1 µM; active compounds read low; 220,000 compounds, 0.47% hits; z-score, hits read low;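 active means plate z-score of nuclear minus cytoplasmic receptor signal below a set negative limit, without overly bright fluorescence or cell loss, cut at about -3.5 in these data, passing the limit was not always enough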;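 further: z-score of nuclear minus cytoplasmic ring GR-EGFP intensity difference per well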
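Buffer or medium – tet-free medium with charcoal-stripped serum · Signal – automated 10x imaging of fixed Hoechst-stained cells · Also added – dexamethasone agonist, 1.0 µM final, for 30 min · Incubation – induction 48 h, compound 1 h, agonist 30 min · Read-out – GR-EGFP nuclear translocation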
Mdm2 MdmX conf = human Mdm2/MdmX binding inhibition, confirmed; shares compounds with Mdm2 MdmX PPI; luminescent assay; inhibition, % at 8 µM; 10,000 compounds, 55% hits; in the data active means inhibition above about 40%
FLuc counter = inhibits full-length luciferase, flagging false Mdm2/MdmX hits; SaOS-2 full-length luciferase counterscreen, luminescence; shares compounds with Mdm2 MdmX PPI; AID 504607; inhibition, % at 8 µM; 6,200 compounds, 77% hits;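 active means mean inhibition at 8 µM reaching about 37%, which flags the compound as non-specific, limit read from the data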;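 further: p53-null SaOS-2 cells with luciferase driven by a doxycycline-inducible promoter; compound on cells about two nights before reading with doxycycline added after day one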
A number is an active result; i = inactive; nt = not tested or not shown. Compounds with a hit are over-represented: about 3.7% of the library has one in this group of screens.

SMILES	B2AR ag	XBP1 UPR activ	Mdm2 MdmX PPI	UPR CHOP act	Mdm2 ligase inh	Dynein cargo inh	Mdm2 MdmX conf	FLuc counter
Cc1ccc(CN2CC(C(=O)Nc3ncc(C)s3)CC2=O)cc1 (centres undefined)	i	i	61	i	nt	nt	59	66
C/C(=N/NC(=O)CCC(=O)Nc1ccc(Br)cc1)c1ccc(Br)cc1	i	i	50.6	i	nt	nt	i	nt
CC[C@@]1(O)C(=O)OCc2c1cc1n(c2=O)Cc2cc3c(N)cccc3nc2-1	i	i	100.3	i	i	i	95.8	52.8
Nc1c(-c2ccccc2)c(CSc2nc3ccccc3[nH]2)nn1-c1cccc(Cl)c1	i	i	61	i	i	i	i	nt
O=C(NC(=S)Nc1nc(-c2cccc([N+](=O)[O-])c2)cs1)c1ccccc1Cl	i	i	i	i	i	i	nt	nt
COc1ccccc1N=Nc1ccc(O)c2ncccc12	i	i	68	i	nt	nt	i	92
O=C(Nc1cccnc1)c1ccc([N+](=O)[O-])s1	i	i	52.4	i	nt	nt	i	nt
CCC(C(=O)OC(C)C(=O)Nc1ccc(Cl)cn1)c1ccccc1 (centres undefined)	i	i	i	i	nt	nt	nt	nt
O=C(Nc1ccc(-c2n[nH]c(=S)o2)cc1)c1ccccc1	i	i	i	i	nt	nt	nt	nt
NS(=O)(=O)c1ccc(NC(=O)c2cc(-c3cccs3)nc3ccccc23)cc1	i	i	87	i	i	i	i	nt
CN(C)S(=O)(=O)c1ccc(NC(=O)c2cc(-c3cccs3)nc3ccccc23)cc1	i	i	64	i	i	i	62	53
Cc1ccc2c(c1)c(/C=C/c1cc[n+](C)cc1)c(C)n2C	nt	i	83	i	nt	nt	59	49
COc1ccc(/C=N/NC(=O)c2[nH]c3ccc(Br)cc3c2-c2ccccc2)cc1	i	i	74	i	i	i	60	108
CC(C)(C)NC(=O)NC(=O)CN1CCCc2ccccc21	i	i	i	i	i	i	nt	nt
Cn1c(=O)c(C(=O)COC(=O)c2cc(C(F)(F)F)nc3ccccc23)c(N)n(Cc2ccccc2)c1=O	nt	i	i	i	nt	i	nt	nt
CCC1CCC2(CC1)NC(=O)N(CC(=O)Nc1ccc(OC)c(Cl)c1)C2=O (centres undefined)	i	i	i	i	nt	nt	nt	nt
CC(=O)Nc1ccc(S(=O)(=O)N2CCN(CC(=O)N3CCOCC3)CC2)cc1	i	i	i	i	i	i	nt	nt
Cc1cc(=O)[nH]c2c(C)cc(S(=O)(=O)N3CCOCC3)cc12	i	i	i	i	nt	nt	nt	nt
CCN(C(=O)COC(=O)c1c2c(nc3ccccc13)/C(=C/c1ccccc1)CC(C)C2)C1CCS(=O)(=O)C1 (centres undefined)	i	i	53	i	i	i	52	55
CC(NC(=O)Cc1ccc(NS(=O)(=O)c2cccc(C(F)(F)F)c2)cc1)c1ccccn1 (centres undefined)	i	i	i	i	nt	nt	nt	nt
CC(C)N(C(=O)[C@H]1C[C@H](CC(=O)NCCC2=CCCCC2)C(=O)N2CCc3c([nH]c4ccc(Cl)cc34)[C@]12C)C(C)C	i	i	i	i	nt	nt	nt	nt
Cc1ccc(NS(=O)(=O)c2ccc(Cl)c(NC(=S)NC(=O)C3CCCCC3)c2)cc1Cl	i	i	72	i	i	i	i	nt
Cc1cc(S(=O)(=O)N2CCCC2)ccc1OCC(=O)NCc1ccccc1	i	i	i	i	nt	nt	nt	nt
CCOC(=O)c1c(C)[nH]c(C)c1S(=O)(=O)NCCN1CCN(c2cc(Cl)ccc2C)CC1	i	i	59	i	nt	nt	i	nt
C=CCc1cccc(/C=N/NC(=O)C(C)Nc2cccc(C)c2)c1O (centres undefined)	i	i	71	i	i	i	56	i
SMILES	B2AR ag	XBP1 UPR activ	Mdm2 MdmX PPI	UPR CHOP act	Mdm2 ligase inh	Dynein cargo inh	Mdm2 MdmX conf	FLuc counter
COc1ccc(S(=O)(=O)N(C)C[C@H]2Oc3ccc(NS(=O)(=O)c4cn(C)cn4)cc3C(=O)N([C@H](C)CO)C[C@@H]2C)cc1	i	i	i	i	nt	nt	nt	nt
Fc1ccc2[nH]c3c(N4CCN(C5CCCCC5)CC4)ncnc3c2c1	nt	i	i	i	i	i	nt	nt
CCN(C(=O)CSc1ccc2ccccc2n1)C1CCCCC1	i	i	i	i	nt	nt	nt	nt
CSc1ccccc1NC(=O)CSCc1ccc(C)cc1	i	i	i	i	i	i	nt	nt
COc1cccc(-c2ccc3ncnc(NCc4cccnc4)c3c2)c1	i	i	68.5	i	nt	nt	48.4	i
COc1cc([N+](=O)[O-])cc(/C=N/NC(=O)C(C)Nc2cccc(C)c2)c1O (centres undefined)	i	i	i	i	i	i	nt	nt
O=C1Nc2ccccc2O/C1=C\c1c(F)cccc1Cl	i	i	60	i	nt	nt	42	60
COc1ccc(C(=O)C(/C=N/O)=N/Nc2ccc(F)cc2)cc1	i	i	i	i	i	i	nt	nt
O=C(c1cc([N+](=O)[O-])ccc1N1CCOCC1)N1CCN(S(=O)(=O)c2ccc(F)cc2)CC1	i	i	i	i	nt	nt	nt	nt
Nc1c(N(C(=O)Nc2ccc(Cl)c(Cl)c2)C2CCCC2)c(=O)[nH]c(=O)n1Cc1ccccc1	i	i	78	i	i	i	i	nt
COc1ccc(N2CCN(C(CNC(=O)C3CCCCC3)c3ccco3)CC2)cc1 (centres undefined)	i	i	i	i	nt	nt	nt	nt

Assay outcomes as filed in PubChem.
